Source: PubChem BioAssay (several laboratories)
Compounds with a hit are over-represented: about 1.8% of the library has one in this group of screens.
STAT1 inh = STAT1 signaling inhibition; inhibition, % at 5.5 µM; NIH 3T3 STAT1-luciferase reporter, IFN-gamma, luminescence; actives 0.35% (n = 200,000);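 active = inhibition above a set limit, the mean inhibition across all tested compounds plus 3 SD, cut at about 34% in these data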;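 note: 0% = IFN-gamma with DMSO and 100% = IFN-gamma with 300 µM nifuroxazide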
STAT3 inh = reduces IL-6 driven STAT3 reporter signal; U3A cells, IL-6 STAT3-luciferase reporter, luminescence; host cell line lacks STAT1; inhibition, % at 5.5 µM; actives 0.89% (n = 190,000); AID 862;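 active = inhibition above the mean inhibition across all screened compounds plus 3 SD, cut at about 44% in these data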;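 note: 0% = DMSO only wells and 100% = 100 µM nifuroxazide control wells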
STAT3 act-1 = activators of IL-6 induced STAT3 signaling. U3A cells, IL-6 STAT3-luciferase reporter, luminescence; 100% = signal with IL-6 EC80 alone. activation (% of control), % at 5.6 µM. actives 0.91% (n = 190,000). AID 871;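 active = activation above the screen-wide mean of compound activation plus 3 SD, cut at about 130% in these data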;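 note: 0% = background luminescence of wells with medium and substrate only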
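Material: STAT3-luciferase reporter U3A cells; Probe or stimulus: IL-6 (33 ng/mL); Incubation: compound pre-incubation 1 h before IL-6, then 6 h stimulation at 37 °C; Technique: luminescence from STAT3-driven luciferase reporter; Evaluation: % activation versus median of IL-6-stimulated wells; Controls: IL-6-only high control.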
TRAIL sens C8 = sensitizes caspase-8 expressing cells to TRAIL | actives 1% (n = 360,000) | inhibition (viability loss, TRAIL sensitization), % at 10 µM | NB7+C8 cells + TRAIL, ATPlite viability luminescence;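 active = compounds causing at least 50% loss of cell viability in the single-dose screen, relative to plate controls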
PPC-1+TRAIL kill = kills PPC-1 cancer cells in the presence of TRAIL. actives 0.41% (n = 220,000). AID 1443. cell killing (% activity), % at 4 µM or 5 µM. PPC-1 cells + TRAIL, ATPLite viability luminescence;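 active = cell killing above 50% in the first pass at 4 µM, then a duplicate retest at 5 µM averaging 50% or more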;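 note: plate controls were cells with TRAIL plus DMSO for no effect and medium-only wells lacking cells for full effect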
STAT3 act-2 = STAT3 activation, confirmation assay. shares compounds with STAT3 act-1. U3A STAT3-luciferase reporter, IL-6 potentiation, luminescence; U3A cells lack STAT1; 100 means same as IL-6 alone. potentiation (% of control), % at 5.7 µM. actives 64% (n = 1,200). AID 1267;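 active = percent activation of the STAT3 luciferase reporter above a set limit taken from the earlier primary screen, cut at about 130% in these data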;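 note: 0% = background signal of medium plus substrate and 100% = median of IL-6 with DMSO wells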
NFkB act STAT3ct = counter-screen for STAT3 activators: NF-kappaB activation | shares compounds with STAT3 act-1 | activation (% of control), % at 5.7 µM | actives 11% (n = 1,200) | human cells, NF-kappaB reporter activation; in the data active = activation above about 120%;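 note: reporter induced by TNF-alpha stimulation; 100% = median of stimulated DMSO wells and 0% = no signal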
STAT1 act = counter-screen for STAT3 activators: STAT1 activation. AID 1318. NIH 3T3 STAT1-luciferase reporter, IFN-gamma, luminescence. shares compounds with STAT3 act-1. actives 13% (n = 1,200). activation (% of control), % at 5.7 µM;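 active = activation above the solvent-only control well mean plus 3 SD, set per screening run, cut at about 120% in these data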;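 note: 100% = IFN-gamma with DMSO median signal so 100% means no change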
The depositor's hits bear a star.

For COC(C[C@@H]1O[C@H]1C(=O)COCc1ccccc1)OC the results were TRAIL sens C8 1.5.
For CCn1c(N2CCN(CC(=O)c3c[nH]c4ccccc34)CC2)nc2c1c(=O)[nH]c(=O)n2C the results were STAT1 inh 8.1, STAT3 inh -46.8, STAT3 act-1 142.1*, TRAIL sens C8 3.2, PPC-1+TRAIL kill 9.1, STAT3 act-2 136.8*, NFkB act STAT3ct 109.7 and STAT1 act 97.7.
`Cc1ccc2nc(SCc3nnc(-c4ccccc4Br)o3)[nH]c2c1` gave STAT1 inh -1.5, STAT3 inh -45.4, STAT3 act-1 139.6*, TRAIL sens C8 -0.5, PPC-1+TRAIL kill 7.5, STAT3 act-2 123.5, NFkB act STAT3ct 100.4 and STAT1 act 99.5.
Cc1cc(NC(=O)c2sc3ccccc3c2O)no1 was read as TRAIL sens C8 5.9.
`COc1ccccc1-c1n[nH]c(=S)n1-c1ccccc1` gave STAT1 inh 1.9, STAT3 inh -38.5, STAT3 act-1 137.5*, TRAIL sens C8 12.8, PPC-1+TRAIL kill 10.6, STAT3 act-2 104.0, NFkB act STAT3ct 104.3 and STAT1 act 104.8.
Screening O=S(=O)(Nc1cccc(-c2ccc(N3CCCCCC3)nn2)c1)c1ccc(C(F)(F)F)cc1 returned TRAIL sens C8 13.5.
For C=CCSc1nnc(-c2cc3c(s2)-c2ccccc2CC3)o1 the results were STAT1 inh -14.8, STAT3 inh -55.2, STAT3 act-1 150.7*, TRAIL sens C8 -3.1, PPC-1+TRAIL kill 27.2, STAT3 act-2 145.2*, NFkB act STAT3ct 109.3 and STAT1 act 116.2.
For CC(=O)Nc1ccc2ccccc2c1[N+](=O)[O-] the results were TRAIL sens C8 9.1.
For NNC(=O)c1ccc2ccccc2n1 the results were STAT1 inh 0.7, STAT3 inh -38.0, STAT3 act-1 144.1*, TRAIL sens C8 -2.7, PPC-1+TRAIL kill 6.1, STAT3 act-2 140.6*, NFkB act STAT3ct 104.6 and STAT1 act 99.9.
For COc1ccccc1OCCCN1C(=O)C(=O)c2cccc(C)c21 the results were STAT1 inh 6.8, STAT3 inh -41.4, STAT3 act-1 137.6*, TRAIL sens C8 7.1, STAT3 act-2 131.7, NFkB act STAT3ct 103.8 and STAT1 act 97.4.
CC(C)=CCC/C(C)=C/CNC(=O)C[C@H]1C[C@H](C(=O)N2CCOCC2)[C@@]2(CCC3CCCC3)c3[nH]c4cc(-c5ccco5)ccc4c3CCN2C1=O was read as TRAIL sens C8 4.2.
Cc1ccccc1CN1C(=O)c2ccccc2S1(=O)=O was read as TRAIL sens C8 -11.3.
Screening COc1ccc(Cl)cc1-c1nc(-c2ccc(Br)o2)no1 returned STAT1 inh -3.0, STAT3 inh -85.6, STAT3 act-1 174.1*, TRAIL sens C8 20.6, PPC-1+TRAIL kill 15.1, STAT3 act-2 159.9*, NFkB act STAT3ct 114.2 and STAT1 act 117.4.
Screening O=C(c1cccs1)N1CCCC(c2nc3c(nnn3Cc3ccccc3)c(=O)[nH]2)C1 (stereo not given) returned TRAIL sens C8 -0.7 and PPC-1+TRAIL kill 11.8.
